High-throughput results deposited in PubChem by Sanford-Burnham Center for Chemical Genomics.
Compounds with a hit are over-represented: about 0.79% of the library has one in this group of screens.
bIAP activator = bovine intestinal alkaline phosphatase activators, primary screen, biochemical, bovine IAP, CDP-star luminescence | alkaline phosphatase, intestinal [Bos taurus] | purified bovine IAP, 30 min; active compounds read high; fold of DMSO-control signal, blank-subtracted | activation factor at 20 µM | 200,000 tested, 0.17% active | AID 1016, 2008;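 active means activation factor of 2 or more at 20 µM, a signal rise over negative controls twice the positive control's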
bIAP inh = bovine intestinal alkaline phosphatase inhibitors, primary screen, selectivity assay for TNAP inhibitor project, biochemical, bovine IAP, CDP-star luminescence; alkaline phosphatase, intestinal [Bos taurus]; purified bovine IAP, 30 min; inhibition, % at 20 µM; 190,000 tested, under 10 active;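 active means over 50% inhibition of intestinal alkaline phosphatase at 20 µM in the single-dose screen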
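Incubation: 30 min reaction at room temperature / Material: purified bovine intestinal alkaline phosphatase (IAP) enzyme / Input: enzyme at 1/65,000,000 dilution / Dosing: 20 µM single dose / Signal: CDP-star luminescence signal / Reagent: CDP-star chemiluminescent phosphatase substrate, 30 µM final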
mIAP act = activators of mouse IAP, primary screen, biochemical, luminescence, uHTS; activation factor at 10 µM; intestinal alkaline phosphatase [Mus musculus]; 330,000 tested, 0.24% active; muIAP, CDP-Star luminescence, 30 min; active compounds read high; 1 = vehicle-only enzyme signal, 0 = enzyme-free wells;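 active means activation factor of at least 2 at 20 µM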
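Assay system: mouse IAP enzyme / Compound: DMSO-dissolved test compounds / Timing: 30 min, room temperature / Measured by: luminescence from enzymatic CDP-Star hydrolysis / Control set: DMSO-only wells, enzyme-free buffer wells as negative control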
mIAP inh = inhibitors of mouse IAP, primary screen, biochemical, luminescence, uHTS; intestinal alkaline phosphatase [Mus musculus]; purified mouse IAP, CDP-Star luminescence, 30 min; inhibition, % at 10 µM; 330,000 tested, 0.2% active; AID 2806, 2010;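 active means inhibition of at least 40% at 10 µM in the primary screen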;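 further: plate controls were DMSO with enzyme for no effect and no enzyme wells for full effect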
hIAP inh = human IAP inhibitors, primary screen, biochemical, luminescence, uHTS; Intestinal-type alkaline phosphatase (Homo sapiens), P09923; purified IAP, CDP-Star luminescence, 30 min; inhibition, % at 10 µM; 330,000 tested, 0.12% active; AID 2544, 2010;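 active means inhibition reaching a set limit with compound at 10 µM in the primary screen, cut at about 35% in these data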;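 further: plate controls were DMSO wells with enzyme for no effect and no-enzyme buffer wells for full effect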
Target sequence (P09923 whole entry, looked up): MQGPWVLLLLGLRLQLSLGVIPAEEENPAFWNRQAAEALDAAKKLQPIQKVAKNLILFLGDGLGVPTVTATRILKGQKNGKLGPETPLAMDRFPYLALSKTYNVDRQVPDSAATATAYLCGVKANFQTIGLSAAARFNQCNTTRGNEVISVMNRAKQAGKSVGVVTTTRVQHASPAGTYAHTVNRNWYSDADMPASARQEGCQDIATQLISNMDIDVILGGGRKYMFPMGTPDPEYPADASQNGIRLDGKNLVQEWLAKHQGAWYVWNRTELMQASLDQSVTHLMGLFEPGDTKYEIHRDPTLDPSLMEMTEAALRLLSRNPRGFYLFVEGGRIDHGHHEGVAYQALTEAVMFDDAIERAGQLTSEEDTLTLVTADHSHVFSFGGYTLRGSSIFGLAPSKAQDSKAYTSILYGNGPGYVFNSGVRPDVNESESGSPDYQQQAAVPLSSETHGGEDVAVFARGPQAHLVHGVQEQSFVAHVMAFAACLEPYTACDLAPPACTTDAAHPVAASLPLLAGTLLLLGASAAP
hIAP act = human IAP activators, primary screen, biochemical, luminescence, uHTS; Intestinal-type alkaline phosphatase (Homo sapiens), P09923; purified human IAP, CDP-Star luminescence, 30 min; active compounds read high; 1 = vehicle-only enzyme, 0 = enzyme-free background; activation factor at 10 µM; 330,000 tested, 0.16% active;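 active means activation factor of the enzyme at least 2-fold when tested at 20 µM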
mIAP inh confirm = inhibitors of mouse IAP, confirmation, biochemical, luminescence, single concentration. inhibition, % at 10 µM. purified mouse IAP, CDP-Star luminescence, 30 min. shares compounds with mIAP inh. 11,000 tested, 4.7% active. AID 434971, 2010;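 active means inhibition of at least 40% at 10 µM in either of the two replicates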;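 further: plate controls were DMSO wells with enzyme for no effect and buffer wells lacking enzyme for full effect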
An asterisk follows results filed as active; i = inactive; . = no result shown.

SMILES	bIAP activator	bIAP inh	mIAP act	mIAP inh	hIAP inh	hIAP act	mIAP inh confirm
CCN1C(=O)N[C@@H](CCc2ccccc2)[C@@H](C(=O)OC)[C@H]1C	.	.	1	0	7	0.93	.
O=C(O)c1ccc(NCc2cccs2)cc1	.	.	1	0	2	0.98	.
CC(C)c1ccc(NC(=O)NC(C)c2ccc3c(c2)OCO3)cc1 (stereo unspecified)	.	.	4.5*	-352	-16	1.2	-231
Nc1cccc2cnccc12	1	0	0.96	4	-13	1.1	.
Cc1ccccc1-c1nnc(NC(=O)c2cc3ccccc3oc2=O)s1	0.9	12	.	.	.	.	.
CC(=O)c1cccc(OCc2cc(C(=O)N3C[C@@H](C)O[C@@H](C)C3)no2)c1	.	.	0.98	2	-12	1.1	.
O=c1[nH]n2c(=O)c3c([nH]c2c1N=Nc1cccc(Cl)c1)CCC3	1.2	-24	.	.	.	.	.
CC(=O)NC(NC(=S)Nc1ccc(C)cc1C)C(Cl)(Cl)Cl (stereo unspecified)	.	.	1.1	-14	1	0.99	.
O=c1cc(-c2ccc(O)cc2)oc2c(O)c(O)c(O)c(O)c12	.	.	0.34	66*	3	0.97	67*
CC(=C\c1ccco1)/C=C1/SC(=S)N(CC(=O)O)C1=O	.	.	0.49	51*	9	0.91	50*
O=C(CCCc1ccccc1)Nc1ccnn1C1CCN(Cc2ccccn2)CC1	.	.	1	-2	-18	1.2	.
CCOC(=O)c1ccc(N2CCN(c3ccccc3F)CC2)c(NC(=O)Nc2cccc(OC)c2)c1	1.2	-20	8.6*	i	-72	1.7	-362
CCN1C(=O)/C(=C2\SC(=S)N(NC(=O)c3cccnc3)C2=O)c2ccccc21	.	.	0.51	49*	-18	1.2	64*
Cc1cc(-c2nc(-c3ccncc3)no2)ccc1[N+](=O)[O-]	.	.	0.93	8	1	0.99	.
O=C(CCN1C(=O)/C(=C/c2ccco2)SC1=S)Nc1ccc(C(=O)O)c(O)c1	.	.	0.39	62*	-4	1	78*
COCc1ccc(CN2CCC(C(=O)Nc3cccc(-c4cccc(Cl)c4)c3)CC2)o1	.	.	2.7*	-174	0	1	-336
COc1ccc(C(=O)N/C(=C\c2ccco2)C(=O)NCCCn2ccnc2)cc1	0.9	5	0.92	8	6	0.94	.
C=CCSC1=N/C(=C\C=C\c2ccco2)C(=O)S1	1	4	0.47	53*	-2	1	65*
Cc1cc(F)ccc1S(=O)(=O)Nc1ccc(O)c(Sc2ncn[nH]2)c1	.	.	0.3	70*	-6	1.1	66*
O=C(NNC(=S)NC(=O)c1cccs1)c1ccc(O)cc1	.	.	0.41	60*	-62	1.6	64*
O=C(O)COc1ccc(/C=C/c2nc(-c3ccccc3O)n[nH]2)cc1	.	.	0.48	52*	3	0.97	62*
CSc1cccc(NC(=O)Nc2ccccc2)c1	0.7	26	2.8*	-177	-6	1.1	-110
O=C(CCNS(=O)(=O)c1ccc2[nH]c(=O)oc2c1)NCc1ccccc1	.	.	0.91	10	11	0.89	.
CC/C=C/C(=O)N1CC2(CC(c3cccc(NC(=O)COc4ccc(Cl)cc4)c3)=NO2)C[C@H]1C(N)=O (stereo partly specified)	.	.	1.1	-7	-6	1.1	.
COc1ccc(NC(=O)Nc2ccccc2)cc1S(=O)(=O)N1CCCCC1	1.1	-6	4.5*	-346	-67	1.7	-187
SMILES	bIAP activator	bIAP inh	mIAP act	mIAP inh	hIAP inh	hIAP act	mIAP inh confirm
O=C(Nc1ccc(-n2ccc(C(F)(F)F)n2)cc1)Nc1cccc(Cl)c1	.	.	2.8*	-178	-2	1	-92
CC(C)(Oc1ccc(Br)cc1Cl)C(=O)Nc1ccon1	.	.	1	-2	4	0.96	.
COc1cccc(NC(=O)Nc2cc(C(=O)O)ccc2C)c1	0.9	9	1	-2	4	0.96	.
S=c1[nH]nc(-c2cc(-c3ccccc3)n[nH]2)n1/N=C/c1c(Cl)cccc1Cl	.	.	0.92	8	-67	1.7	.
COc1ccc(NC(=O)NC(C)c2ccc3c(c2)OCO3)cc1OC (stereo unspecified)	.	.	1.1	-10	0	1	.
COc1ccc(C(C(=O)NC(C)(C)C)N(C(=O)CCC(=O)Nc2cc(C)on2)c2cccc(C)c2C)cc1 (stereo unspecified)	.	.	1.1	-6	-9	1.1	.
Cc1ccc(C)c(C(=O)CCC(=O)NCc2ccc(Cl)cc2)c1	1	0	1	-4	4	0.96	.
Cc1cccc(NC(=S)NC2CC3CCCC(C2)N3CC(C)C)c1 (stereo unspecified)	1	1	2.5*	-154	7	0.93	-145
COc1ccc(CN2C3CCCC2CC(NC(=O)Nc2cccc(C)c2)C3)cc1 (stereo unspecified)	0.9	7	12*	i	5	0.95	i
CCOC(=O)CC(NS(=O)(=O)Cc1ccccc1)c1ccc(C)cc1 (stereo unspecified)	0.9	6	1.1	-6	-6	1.1	.
COc1ccccc1NS(=O)(=O)c1cc(NC(=O)Nc2cccc(C)c2)ccc1N1CCCCC1	0.9	8	5.6*	-457	-24	1.2	-278
CCOC(=O)/C(O)=C(\C#N)c1nc2ccccc2[nH]1	1	-4	1	-1	10	0.9	.
O=c1c(-c2c(O)cc(O)c3c(=O)cc(-c4ccc(O)cc4)oc23)c(-c2ccc(O)cc2)oc2cc(O)cc(O)c12	.	.	0.41	59*	9	0.91	65*
CCOC(=O)c1sc(N=NC2=C(O)CC(C)(C)CC2=O)c(C(=O)OCC)c1C	1.1	-10	4*	-297	-25	1.2	-210
Cc1cc(O)c(Sc2ncn[nH]2)cc1NS(=O)(=O)c1ccc(Cl)cc1	.	.	0.53	47*	-10	1.1	44*
COc1ccc(OC)c(CN2CCC(CNC(=O)Nc3cccc(Cl)c3)CC2)c1	1.5	-55	2	-96	-41	1.4	.
Cc1noc(C)c1COc1ccc(C(=O)N2CCC(C(N)=O)CC2)cc1	.	.	0.88	12	0	1	.
